According to ChEMBL document CHEMBL1132294, “Derivatives of the new ring system indolo[1,2-c]benzo[1,2,3]triazine with potent antitumor and antimicrobial activity” (J Med Chem, 1999):
pIC50: −log10 of the molar value. Values after ≈ are worked out from the molar mass of the structure shown.

Key:
KB [1] = experiment: Antiproliferative activity against drug-resistant tumor cell line KB7D.; assay type: functional, cell-based; settings: Homo sapiens
In short: (§1)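 Solid-tumour and KB lines: exponentially growing cells seeded at 5×10⁴ cells/mL, allowed to adhere 16 h, then serial drug dilutions added. Viability by MTT after 4 days. Growth expressed as % of untreated controls, 50% inhibitory concentration by linear regression. Untreated cells undergo at least three rounds of multiplication.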

KB [2] = experiment: Antiproliferative activity against drug-resistant tumor cell line KBV20C.; assay type: functional, cell-based; settings: Homo sapiens; in short: as §1
KB [3] = experiment: Antiproliferative activity against drug-resistant tumor cell line KBCamp.; assay type: functional, cell-based; settings: Homo sapiens; in short: as §1
KB [4] = experiment: Antiproliferative activity against drug-resistant tumor cell line KBMDR.; assay type: functional, cell-based; settings: Homo sapiens; in short: as §1
KB [5] = experiment: Antiproliferative activity against drug-resistant tumor cell line KBwt.; assay type: functional, cell-based; settings: Homo sapiens; in short: as §1
MOLT-4 = experiment: Antitumor activity was evaluated against leukemia cell line MOLT-4(human acute T lymphoblastic leukemia); assay type: functional, cell-based
In short: (§2)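 Exponentially growing leukemia/lymphoma cells resuspended at 1×10⁵ cells/mL in RPMI with serial drug dilutions. Viability by MTT after 4 days at 37 °C. Concentration giving 50% growth inhibition versus untreated controls found by linear regression. Mean of at least three experiments.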

WIL2-NS = experiment: Antitumor activity was evaluated against lymphoma cell line Wil2-NS (human splenic B lymphoblastoid cells).; assay type: functional, cell-based; in short: as §2
HT-29 = experiment: Antitumor activity was evaluated against human colon adenocarcinoma cell line HT-29.; assay type: functional, cell-based; in short: as §1
IMR-32 = experiment: Antitumor activity was evaluated against human neuroblastoma cell line IMR-32.; assay type: functional, cell-based; in short: as §1
CHO-K1 = experiment: Antitumor activity was evaluated against Chinese hamster ovary carcinoma cell line CHO-K1.; assay type: functional, cell-based; settings: Cricetulus griseus; in short: as §1
Lymphoblastoid cell = experiment: Cytotoxicity was evaluated against lymphoblastoid cell line.; assay type: functional; settings: Homo sapiens
5637 = experiment: Antitumor activity was evaluated against human bladder carcinoma cell line 5637.; assay type: functional, cell-based; in short: as §1
Candida tropicalis = experiment: Antimycotic activity against Candida paratropicalis was evaluated. MIC was defined as compound concentration at which no macroscopic signs of fungal growth were detected.; assay type: functional
In short: (§3)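 Yeast inocula from 30 h Sabouraud dextrose broth cultures at 37 °C, diluted to 5×10³ cells/mL. Dermatophyte inocula from 5-day cultures, homogenized and diluted to 0.05 OD₅₉₀/mL. Inocula added to medium with serial dilutions, incubated at 37 °C, read visually at 2 days (yeast) or 3 days (dermatophytes). Mean of at least three experiments.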

ACHN = experiment: Antitumor activity was evaluated against human renal adenocarcinoma cell line ACHN.; assay type: functional, cell-based; in short: as §1
Homo sapiens [6] = organism: Homo sapiens; experiment: In vitro Antiproliferative activity against peripheral blood lymphocytes (PBL) after stimulating PBL with PHA and then resuspending in IL-2-containing medium in the presence of compound.; assay type: functional
In short: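 PBL from HIV-negative donors, isolated on Ficoll-Hypaque and rested overnight. Stimulated with PHA 2.5 μg/mL for 24 h, diluted to 1×10⁵ cells/mL in medium with PHA, IL-2 50 U/mL and compound. Viable cells counted after 6 days. Mean ±SD of three experiments.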

Candida parapsilosis = experiment: Antimycotic activity against Candida parapsilosis was evaluated as compound concentration at which no macroscopic signs of fungal growth were detected; assay type: functional; settings: Lodderomyces parapsilosis; in short: as §3
Homo sapiens [7] = organism: Homo sapiens; experiment: In vitro Antiproliferative activity against peripheral blood lymphocytes (PBL) by treating PBL with compound for 3 days, then stimulating with PHA and then resuspending in compound free medium.; assay type: functional; settings: 72 h
In short: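 Resting donor PBL held at 1×10⁶ cells/mL and treated with compound for up to 3 days, then washed. Stimulated with PHA for 24 h, diluted to 1×10⁵ cells/mL in drug-free medium with PHA and IL-2. Viability read after 6 days at 37 °C. Mean ±SD of three experiments.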

Aspergillus fumigatus = experiment: Antimycotic activity against Aspergillus fumigatus was evaluated as compound minimum inhibitory concentration at which no macroscopic signs of fungal growth were detected.; assay type: functional
Cryptococcus neoformans = experiment: Antimycotic activity against Cryptococcus neoformans was evaluated. MIC was defined as compound concentration at which no macroscopic signs of fungal growth were detected.; assay type: functional; in short: as §3
L1210 = experiment: Antitumor activity was evaluated against leukemia cell line L1210 (mouse leukemia).; assay type: functional, cell-based; in short: as §2
CCRF-SB = experiment: Antitumor activity was evaluated against leukemia cell line CCRF-SB(human acute B lymphoblastic leukemia).; assay type: functional, cell-based; in short: as §2
MT4 = experiment: Antitumor activity was evaluated against leukemia cell line MT-4(human CD4+ T cells expressing the TAT gene of HTLV-1).; assay type: functional, cell-based; in short: as §2
Candida albicans = experiment: Antimycotic activity against Candida albicans was evaluated as minimum inhibitory concentration of compound at which no macroscopic signs of fungal growth were detected; assay type: functional; in short: as §3
Trichophyton benhamiae = experiment: Antimycotic activity against Trichophyton mentagrophytes was evaluated. MIC was defined as compound concentration at which no macroscopic signs of fungal growth were detected.; assay type: functional, Arthroderma benhamiae; in short: as §3
[8] = system: Mycobacterium tuberculosis; experiment: Antibacterial activity was evaluated against Mycobacterium tuberculosis (clinical isolate 1104); assay type: functional
In short: (§4)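 Broth microdilution in Middlebrook 7H9 with 0.5% glycerol and 10% OADC, containing serial concentrations of compound (diluted in medium from a DMSO solution). Plates were incubated 9 days at 37 °C, and viable bacteria were read by MTT. MIC is the mean of at least three separate experiments.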

Salmonella = experiment: Antibacterial activity was evaluated against salmonella.; assay type: functional
In short: (§5)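 Recent clinical isolates grown in nutrient broth, pH 7.2, inoculum 10³ bacterial cells/tube, with serial compound dilutions. […] Mean of at least three separate experiments.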

Mycobacterium = experiment: Antibacterial activity was evaluated against MAC (Mycobacterium Avium Complex ); assay type: functional
In short: (§6)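 Mycobacterial suspension (turbidity of 1 McFarland standard, 10⁸ CFU/mL) added to Middlebrook 7H9 with 0.5% glycerol, 10% OADC and serial compound dilutions. Incubated at 37 °C, 1 day for M. smegmatis and M. fortuitum, 9 days for MAC. Viable mycobacteria counted by MTT. MIC given as mean of at least three separate experiments.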

Streptococcus = experiment: Antibacterial activity was evaluated against streptococcus.; assay type: functional; in short: as §5
Staphylococcus = experiment: Antibacterial activity was evaluated against staphylococcus; assay type: functional; in short: as §5
[9] = system: Mycolicibacterium smegmatis; experiment: Antibacterial activity was evaluated against Mycobacterium smegmatis; assay type: functional; in short: as §6
[10] = system: Mycobacterium tuberculosis; experiment: Antibacterial activity was evaluated against Mycobacterium tuberculosis (ATCC); assay type: functional; in short: as §4
Shigella = experiment: Antibacterial activity was evaluated against shigella.; assay type: functional; in short: as §5
[11] = system: Mycolicibacterium fortuitum; experiment: Antibacterial activity was evaluated against Mycobacterium fortuitum.; assay type: functional; in short: as §6

Compound | pIC50 (KB [1]) | pIC50 (KB [2]) | pIC50 (KB [3]) | pIC50 (KB [4]) | pIC50 (KB [5]) | MIC (Candida tropicalis) [µM] | MIC (Candida parapsilosis) [µM] | MIC (Cryptococcus neoformans) [µM] | MIC (Candida albicans) [µM] | MIC (Trichophyton benhamiae) [µM] | other results
CC[C@@]1(O)C(=O)OCc2c1cc1n(c2=O)Cc2cc3ccccc3nc2-1 [CAMPTOTHECIN] | 7.46 | 7.52 | 5.98 | 7.15 | 7.40 |  |  |  |  |  | 
COc1cccc2c1C(=O)c1c(O)c3c(c(O)c1C2=O)C[C@@](O)(C(=O)CO)C[C@@H]3O[C@H]1C[C@H](N)[C@H](O)[C@H](C)O1 [DOXORUBICIN] |  |  |  |  |  | > 2.5 | > 2.5 | > 2.5 | > 2.5 | > 2.5 | pIC50 (MOLT-4): 7.52; pIC50 (WIL2-NS): 7.70; pIC50 (HT-29): 7.30; pIC50 (IMR-32): 8.00; pIC50 (CHO-K1): 6.40; CC50 (Lymphoblastoid cell): 60 nM; pIC50 5637: 7.70; pIC50 (ACHN): 6.40; CC50 (Homo sapiens [6]): 40 nM; CC50 (Homo sapiens [7]): 90 nM; MIC (Aspergillus fumigatus): > 2.5 µM; pIC50 (L1210): 6.64; pIC50 (CCRF-SB): 8.00; pIC50 (MT4): 7.70
COc1cc([C@@H]2c3cc4c(cc3[C@@H](O[C@@H]3O[C@@H]5CO[C@@H](C)O[C@H]5[C@H](O)[C@H]3O)[C@H]3COC(=O)[C@H]23)OCO4)cc(OC)c1O [ETOPOSIDE] | < 4.30 | < 4.30 | 5.89 | 4.58 | 5.84 |  |  |  |  |  | 
Clc1ccc(COC(Cn2ccnc2)c2ccc(Cl)cc2Cl)c(Cl)c1 (stereo not drawn) [MICONAZOLE] |  |  |  |  |  | 0.9 (≈ 0.375 µg/mL) | 7.5 (≈ 3.12 µg/mL) | 0.9 (≈ 0.375 µg/mL) | 7.5 (≈ 3.12 µg/mL) | 0.9 (≈ 0.375 µg/mL) | 
CN[C@@H]1[C@H](O[C@H]2[C@H](O[C@H]3[C@H](O)[C@@H](O)[C@H](N=C(N)N)[C@@H](O)[C@@H]3N=C(N)N)O[C@@H](C)[C@]2(O)C=O)O[C@@H](CO)[C@H](O)[C@H]1O [STREPTOMYCIN] |  |  |  |  |  |  |  |  |  |  | MIC [8]: 2.9 µM (≈ 1.69 µg/mL); MIC (Salmonella): 8.6 µM (≈ 5 µg/mL); MIC (Mycobacterium): 7.4 µM (≈ 4.3 µg/mL); MIC (Streptococcus): 2.1 µM (≈ 1.22 µg/mL); MIC (Staphylococcus): 4.2 µM (≈ 2.44 µg/mL); MIC [9]: 5 µM (≈ 2.91 µg/mL); MIC [10]: 5.4 µM (≈ 3.14 µg/mL); MIC (Shigella): 2.1 µM (≈ 1.22 µg/mL); MIC [11]: 4 µM (≈ 2.33 µg/mL)
CC[C@]1(O)C[C@H]2CN(CCc3c([nH]c4ccccc34)[C@@](C(=O)OC)(c3cc4c(cc3OC)N(C=O)[C@H]3[C@@](O)(C(=O)OC)[C@H](OC(C)=O)[C@]5(CC)C=CCN6CC[C@]43[C@@H]65)C2)C1 [VINCRISTINE] | 7.46 | 7.30 | 8.30 | 6.46 | 9.00 |  |  |  |  |  | 
